Source: ChEMBL document CHEMBL1124392, “Potential antitumor agents. 57. 2-Phenylquinoline-8-carboxamides as "minimal" DNA-intercalating antitumor agents with in vivo solid tumor activity” (J Med Chem, 1989)
Calls of active or inactive are those of the source. The rule behind the calls is not given here.

How the values were obtained:
[1] = system: P388; assay: Percentage increase in lifespan of mice treated at 65 mg/kg/day on days 1, 5, 9 after intraperitoneal inoculation of P388 leukemia cells
[2] = system: Nucleic Acid; assay: Binding constant to poly[d(G-C)] by ethidium bromide displacement; type: nucleic-acid assay
[3] = system: Nucleic Acid; assay: Binding constant to poly[d(A-T)] by ethidium bromide displacement; type: nucleic-acid assay
[4] = system: L1210; assay: Concentration to inhibit growth of murine leukemia cells in culture by 50%.; type: functional, cell-based; settings: Mus musculus
In short: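 Murine L1210 leukemia cells were grown in culture with drug for 40 h. IC50 is the drug concentration, in nM, that inhibits growth by 50%.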

[5] = system: Lewis lung carcinoma cell line; assay: Percentage increase in lifespan of mice treated at 65 mg/kg/day on days 5, 9, 13 after intravenous up to the toxic dose levels tested; type: functional, organism-based; settings: Mus musculus
In short: (§1)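 Mice were inoculated intravenously with 10^6 Lewis lung carcinoma cells. Drug was given ip in 30% v/v ethanol/water on days 5, 9 and 13. ILS is the percentage increase in lifespan at the optimal dose, with six animals per group.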

[6] = system: P388; assay: Percentage increase in lifespan of mice treated at 225 mg/kg/day on days 1, 5, 9 after intraperitoneal inoculation of P388 leukemia cells
[7] = system: P388; assay: Percentage increase in lifespan of mice treated at 100 mg/kg/day on days 1, 5, 9 after intraperitoneal inoculation of P388 leukemia cells
[8] = system: Lewis lung carcinoma cell line; assay: Percentage increase in lifespan of mice treated at 100 mg/kg/day on days 5, 9, 13 after intravenous up to the toxic dose levels tested; type: functional, organism-based; settings: Mus musculus
In short: as §1

[9] = system: P388; assay: Percentage increase in lifespan of mice treated at 100 mg/kg/day on days 1, 5, 9 after intravenous inoculation of P388 leukemia cells; type: functional, Mus musculus; settings: for ILS at 100 mg/kg/day: Mus musculus, P388
[10] = system: P388; assay: Percentage increase in lifespan of mice treated at 65 mg/kg/day on days 1, 5, 9 after […] up to the toxic dose levels tested; type: functional, organism-based; settings: Mus musculus
In short: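 Mice were inoculated intraperitoneally with 10^6 P388 leukemia cells. Drug was given ip in 30% v/v ethanol/water on days 1, 5 and 9. ILS is the percentage increase in lifespan of treated over untreated tumor-bearing animals at the optimal dose, with six animals per group. Values above 20% count as significant, and long-term survivors were scored at 50 days.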

[11] = system: Lewis lung carcinoma cell line; assay: Percentage increase in lifespan of mice treated at 65 mg/kg/day on days 5, 9, 13 after intravenous inoculation of lewis lung carcinoma cells; type: functional, Mus musculus
In short: (§2)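 Mice were given 10^6 Lewis lung carcinoma cells intravenously. Drug was dosed intraperitoneally on days 5, 9 and 13 as a solution in 0.1 mL of 30% v/v ethanol/water, with groups of six animals. Read-out was the percentage increase in lifespan of treated tumor-bearing mice.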

[12] = pKa determined in aqueous solutions spectrophotometrically
[13] = system: Nucleic Acid; assay: Binding constant for poly[d(G-C)] by ethidium bromide displacement; type: nucleic-acid assay
[14] = system: Nucleic Acid; assay: Binding constant for poly[d(A-T)] by ethidium bromide displacement; type: nucleic-acid assay
[15] = system: P388; assay: Percentage increase in lifespan of mice treated at 45 mg/kg/day on days 1, 5, 9 after intraperitoneal up to the toxic dose levels tested; settings: Mus musculus
[16] = system: P388; assay: Percentage increase in lifespan of mice treated at 150 mg/kg/day on days 1, 5, 9 after intraperitoneal up to the toxic dose levels tested; settings: Mus musculus
[17] = system: Lewis lung carcinoma cell line; assay: Percentage increase in lifespan of mice treated at 100 mg/kg/day on days 5, 9, 13 after intravenous inoculation of lewis lung carcinoma cells; type: functional, Mus musculus
In short: as §2

[18] = system: P388; assay: Percentage increase in lifespan of mice treated at 65 mg/kg/day on days 1, 5, 9 after intraperitoneal up to the toxic dose levels tested; settings: Mus musculus
[19] = system: P388; assay: Percentage increase in lifespan of mice treated at 100 mg/kg/day on days 1, 5, 9 after intraperitoneal up to the toxic dose levels tested; settings: Mus musculus
[20] = system: Lewis lung carcinoma cell line; assay: Percentage increase in lifespan of mice treated at 150 mg/kg/day on days 5, 9, 13 after intravenous inoculation of lewis lung carcinoma cells; type: functional, Mus musculus
In short: as §2

| Compound | Log K [2] | Log K [3] | IC50 [4] | ILS [7] | ILS [8] | also measured |
| --- | --- | --- | --- | --- | --- | --- |
| CN(C)CCNC(=O)c1cccc2ccc(-c3cccc(Cl)c3)nc12 | 6.47 | 6.05 | 1200 nM | – | – | ILS [1]: 40; ILS [5]: inactive |
| COc1cccc(-c2ccc3cccc(C(=O)NCCN(C)C)c3n2)c1 | 6.41 | 6.3 | 860 nM | – | – | ILS [6]: 46 |
| CN(C)CCNC(=O)c1cccc2ccc(-c3ccc(F)cc3)nc12 | 6.66 | 6.74 | 730 nM | 24 | inactive | – |
| CN(C)CCNC(=O)c1cccc2ccc(-c3ccc(I)cc3)nc12 | 6.87 | 6.8 | 400 nM | 48 | inactive | – |
| Br.Br.CN(C)CCNC(=O)c1cccc2ccc(-c3ccc(O)cc3)nc12 | 6.48 | 6.3 | 1280 nM | – | inactive | ILS [9]: 22 |
| CN(C)CCNC(=O)c1cccc2ccc(-c3ccccc3Cl)nc12 | 5.12 | 5.32 | 8100 nM | – | – | ILS [10]: inactive |
| CN(C)CCNC(=O)c1cccc2ccc(-c3ccc(Cl)cc3)nc12 | 5.99 | 6.08 | 1170 nM | 52 | – | ILS [11]: 45; pKa [12]: 2.42 |
| CC(=O)Nc1ccc(-c2ccc3cccc(C(=O)NCCN(C)C)c3n2)cc1 | – | – | 600 nM | – | – | Log K [13]: 7.07; Log K [14]: 6.49; ILS [10]: inactive |
| CN(C)CCNC(=O)c1cccc2ccc(-c3ccc(NS(C)(=O)=O)cc3)nc12 | 6.22 | 6.04 | 1330 nM | – | – | ILS [15]: inactive |
| CN(C)CCNC(=O)c1cccc2ccc(-c3ccc(-c4ccccc4)cc3)nc12 | 6.96 | 6.88 | 1290 nM | – | – | ILS [16]: inactive |
| CN(C)CCNC(=O)c1cccc2ccc(-c3ccccc3)nc12 | 5.92 | 5.98 | – | – | – | ILS at 100 mg/kg/day [9]: 91%; ILS at 100 mg/kg/day ([17]; Mus musculus, Lewis lung carcinoma): 70% |
| CN(C)CCCCNC(=O)c1cccc2ccc(-c3ccccc3)nc12 | 5.89 | 6.19 | 680 nM | 93 | – | – |
| CN(C)CCCCCNC(=O)c1cccc2ccc(-c3ccccc3)nc12 | 5.73 | 5.9 | 1300 nM | – | inactive | ILS [10]: inactive |
| CN(C)CCNC(=O)c1cccc2ccc(-c3ccc(S(C)(=O)=O)cc3)nc12 | – | 5.68 | 5800 nM | 29 | inactive | – |
| O=C(NCCN1CCOCC1)c1cccc2ccc(-c3ccccc3)nc12 | 5.61 | 6.12 | 44 nM | – | – | ILS [18]: inactive |
| CN(C)CCNC(=O)c1cccc2ccc(-c3ccc(C(F)(F)F)cc3)nc12 | 6.72 | 6.64 | 2100 nM | – | inactive | ILS [19]: inactive |
| CN(C)CCCNC(=O)c1cccc2ccc(-c3ccccc3)nc12 | 5.62 | 5.9 | 1140 nM | – | inactive | ILS at 100 mg/kg/day [9]: 71% |
| CN(C)CCNC(=O)c1cccc2ccc(-c3ccc4ccccc4c3)nc12 | 7.35 | 7 | 860 nM | – | – | ILS [16]: inactive |
| O=C(NCCNCCO)c1cccc2ccc(-c3ccccc3)nc12 | 6.31 | 6.22 | 36 nM | – | – | ILS [18]: inactive; ILS [5]: inactive |
| CN(C)CCNC(=O)c1cccc2ccc(-c3ccc(N)cc3)nc12 | 6.96 | 6.42 | 200 nM | 28 | – | ILS [20]: 59 |
| COc1ccc(-c2ccc3cccc(C(=O)NCCN(C)C)c3n2)cc1 | 6.27 | 6.4 | 1290 nM | – | inactive | ILS [9]: 42; pKa [12]: 3.28 |
| CN(C)CCNC(=O)c1cccc2ccc(-c3ccccn3)nc12 | 5.85 | 5.82 | 1640 nM | – | – | ILS [9]: 73; ILS [17]: 84 |
| CN(C)CCNC(=O)c1cccc2ccc(-c3ccc(Br)cc3)nc12 | 6.68 | 6.63 | 600 nM | 72 | inactive | – |
| CN(C)CCNC(=O)c1cccc2ccc(-c3cccnc3)nc12 | 6.09 | 5.81 | 840 nM | 58 | – | ILS [17]: 55 |
| CN(C)CCNC(=O)c1cccc2ccc(-c3ccc([N+](=O)[O-])cc3)nc12 | 6.13 | 6.28 | 290 nM | – | – | ILS [9]: 58; ILS [11]: 85 |
| CN(C)CCNC(=O)c1cccc2ccc(-c3ccncc3)nc12 | 6.32 | 5.82 | 170 nM | – | – | ILS [11]: 191 |
